Where a SMILES comes first, the peptide text is derived from it. [ ]: non-standard residue; d: D form. Nle = CCCC[C@H](N)C(=O)O; Dab = NCC[C@H](N)C(=O)O
Experiments:
[1] = system: human embryonic lungs (L132) cell lines; test: Cell viability; format: cell-based; conditions: L132 cells, 100 μM peptide, 4 h, absorbance 570 nm, triplicate
[2] = system: trypsin, chymotrypsin, and proteinase K; test: Proteolytic stability assay; format: in vitro ADME; conditions: reaction mixture post-incubation with enzyme cocktail, ESI-MS positive mode
Procedure, shortened: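 Test compound (10 mM) was incubated with a 1:1:1 trypsin/chymotrypsin/proteinase K mixture (0.3 mg/mL) at 37 °C for 0–6 h. Enzymes were inactivated with an equal volume of acetonitrile containing 1% TFA for 15 min at 4 °C. The post-incubation reaction mixture was analysed by ESI-MS for intact peptide.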

## CCCC[C@H](NC(=O)[C@H](CCN)NC(=O)[C@H](CCN)NC(=O)[C@H](CCCC)NC(=O)[C@H](Cc1c[nH]c2ccccc12)NC(=O)[C@H](CCN)NC(=O)[C@@H](N)CCCC)C(N)=O [P36, Nle-Dab-Trp-Nle-Dab-Dab-Nle-CONH2] (H-[Nle][Dab]W[Nle][Dab][Dab][Nle]-NH2)
[1]
  cell viability (MTT): ~90%
[2]
  chemical integrity after protease incubation (ESI-MS): contained only intact P36

— article PMC9097201 (ACS Omega, 2022)
